Calls of active or inactive are those of the source. The calls are words filed in the database; no cut-off is given here.
What was measured:
[1] = Ratio of drug concentration in plasma of Sprague-Dawley rat at 10 mg/kg, po to IC50 of gamma-secretase in human SK-N-BE cells; type: ADME, organism-based; conditions: in vivo
[2] = Ratio of drug concentration in brain to blood of Sprague-Dawley rat at 10 mg/kg, po measured after 3 hrs by LC/MS-MS analysis; type: ADME, organism-based; conditions: brain and blood
In short: (§1)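 Nonfasted 6-week-old male SD rats (n = 2 or 3) received a single oral dose of 10 or 30 mg/kg as a suspension in 0.5% (w/v) methylcellulose. Plasma and brain were sampled 3 h post-dose, proteins were precipitated with acetonitrile, and drug was quantified by LC-MS/MS. Values are the mean of two or three rats. The brain/plasma ratio was taken from these concentrations.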

[3] = biological target: T1, Cytochrome P450 1A2 (Homo sapiens, UniProt P05177); assay: Inhibition of human recombinant CYP1A2 assessed as reduction in metabolite formation using CEC as substrate incubated for 20 mins by fluorescence assay; type: ADME
T1 sequence (P05177 whole entry): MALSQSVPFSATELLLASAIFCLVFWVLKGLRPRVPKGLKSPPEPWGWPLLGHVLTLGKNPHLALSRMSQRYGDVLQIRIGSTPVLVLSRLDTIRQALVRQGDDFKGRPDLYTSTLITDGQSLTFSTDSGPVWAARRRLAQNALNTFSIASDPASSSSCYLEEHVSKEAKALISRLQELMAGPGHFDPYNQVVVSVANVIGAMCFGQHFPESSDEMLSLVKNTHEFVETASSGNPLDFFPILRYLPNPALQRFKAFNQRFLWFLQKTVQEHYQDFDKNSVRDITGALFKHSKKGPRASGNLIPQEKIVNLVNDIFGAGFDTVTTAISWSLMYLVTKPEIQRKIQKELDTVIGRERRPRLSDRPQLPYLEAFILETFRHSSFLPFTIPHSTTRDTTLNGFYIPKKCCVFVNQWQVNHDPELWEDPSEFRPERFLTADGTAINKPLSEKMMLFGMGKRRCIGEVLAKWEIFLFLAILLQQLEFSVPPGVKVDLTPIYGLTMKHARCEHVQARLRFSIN
In short: (§2)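 Recombinant human CYP with co-factors, fluorogenic substrate, potassium phosphate buffer pH 7.4 and test compound at 0.31–20 μM, incubated at 37 °C. Substrates and incubation times: CYP1A2, 5 μM CEC, 20 min; CYP2C9, 75 μM MFC, 30 min; CYP2C19, 25 μM CEC, 20 min; CYP2D6, AMMC, 20 min. Stopped with Tris base/acetonitrile; metabolite read by fluorescence. IC50 is the mean of duplicates.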

[4] = biological target: Gamma-secretase; assay: Inhibition of gamma-secretase in human SK-N-BE cells assessed as decrease in amyloid beta 42 production treated for 6 hrs by ELISA; type: cell-based
In short: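 SK-N-BE(2) human neuroblastoma cells grown in RPMI1640 with 10% FBS and penicillin/streptomycin, plated in 96-well plates overnight, then exposed to a range of drug concentrations in 0.5% DMSO for 6 h. Medium Aβ1-42 was measured by sandwich ELISA (44A3 capture, biotin-82E1 detection, streptavidin-HRP, TMB). Total Aβ was measured by ELISA kit. Mean of two wells.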

[5] = biological target: Cytochrome P450 2C19 (Homo sapiens, UniProt P33261); assay: Inhibition of human recombinant CYP2C19 assessed as reduction in metabolite formation using CEC as substrate incubated for 20 mins by fluorescence assay; type: ADME; in short: as §2
[6] = test system: Rattus norvegicus; assay: Reduction in amyloid beta 42 production in Sprague-Dawley rat plasma at 10 mg/kg, po measured after 3 to 4 hrs by ELISA relative to control; type: functional
In short: (§3)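 Nonfasted 6-week-old male SD rats (n = 4 or 5) given a single oral dose of 10 or 30 mg/kg in 0.5% (w/v) methylcellulose. Blood and brain were taken under isoflurane 3 h post-dose (4 h for some entries). Hippocampus was sonicated in 10 volumes of TBS pH 7.4 with protease inhibitors and spun at 100,000g, 4 °C, 1 h. Aβx-42 in supernatant and plasma measured by ELISA; Student's t-test vs vehicle.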

[7] = biological target: T2, CYP3A4 (Homo sapiens, UniProt P08684); assay: Inhibition of CYP3A4 in human liver microsome assessed as enzyme residual activity pre-incubated for 30 min followed by midazolam addition incubated for 20 mins by LC-MS/MS analysis relative to control; type: ADME; conditions: liver microsomes, probe midazolam, read-out: INH
In short: (§4)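 Human liver microsomes at 0.1 mg protein/mL with 1 mM NADPH, 0.1 mM EDTA, 100 mM Na+-K+ phosphate pH 7.4 and 5 μM test compound, preincubated 0 or 30 min at 37 °C. Started with 1.5 μM midazolam, run 20 min, stopped with 80% acetonitrile containing internal standard. Peak-area ratios with compound vs without gave residual activity; mean of duplicates.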

[8] = test system: Rattus norvegicus; assay: Reduction in amyloid beta 42 production in Sprague-Dawley rat plasma at 30 mg/kg, po measured after 3 to 4 hrs by ELISA relative to control; type: functional; in short: as §3
[9] = biological target: Cytochrome P450 2C9 (Homo sapiens, UniProt P11712); assay: Inhibition of human recombinant CYP2C9 assessed as reduction in metabolite formation using MFC as substrate incubated for 30 mins by fluorescence assay; type: ADME; in short: as §2
[10] = test system: Mus musculus; assay: Antialzheimer activity in transgenic Tg2576 mouse assessed as improvement of spatial memory impairment at 2 and 6 mg/kg, po administered daily for 8 weeks measured after 3 hrs on day 8 by Y-maze test; type: functional, organism-based; conditions: in the assay text read “8 days” for “8 weeks”
In short: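 Female Tg2576 mice, 6 months old, nonfasted (n = 5 or 6), dosed orally once daily for 8 days at 0.6, 2.0, 6.0 or 20 mg/kg as a suspension in 0.5% methyl cellulose. Three hours after the day-8 dose, each mouse started at the end of one arm of a three-arm Y-maze and explored freely for 8 min. Spontaneous alternation was scored; animals with <10 total arm entries were excluded. Student's t-test vs vehicle.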

[11] = Ratio of drug concentration in brain of Sprague-Dawley rat at 30 mg/kg, po to IC50 of gamma-secretase in human SK-N-BE cells; type: ADME, organism-based; conditions: in vivo
[12] = Drug concentration in brain of Sprague-Dawley rat at 30 mg/kg, po measured after 3 hrs by LC/MS-MS analysis; type: ADME, organism-based; conditions: in vivo; in short: as §1
[13] = Ratio of drug concentration in plasma of Sprague-Dawley rat at 30 mg/kg, po to IC50 of gamma-secretase in human SK-N-BE cells; type: ADME, organism-based; conditions: in vivo
[14] = Drug concentration in plasma of Sprague-Dawley rat at 30 mg/kg, po measured after 3 hrs by LC/MS-MS analysis; type: ADME, organism-based; in short: as §1
[15] = test system: Rattus norvegicus; assay: Reduction in amyloid beta 42 production in Sprague-Dawley rat brain at 10 mg/kg, po measured after 3 to 4 hrs by ELISA relative to control; type: functional; in short: as §3
[16] = test system: Rattus norvegicus; assay: Reduction in amyloid beta 42 production in Sprague-Dawley rat brain at 30 mg/kg, po measured after 3 to 4 hrs by ELISA relative to control; type: functional; in short: as §3
[17] = Drug concentration in plasma of Sprague-Dawley rat at 10 mg/kg, po measured after 3 hrs by LC/MS-MS analysis; type: ADME, organism-based; in short: as §1
[18] = Ratio of drug concentration in brain of Sprague-Dawley rat at 10 mg/kg, po to IC50 of gamma-secretase in human SK-N-BE cells; type: ADME, organism-based; conditions: in vivo
[19] = Intrinsic clearance in rat liver microsomes at 0.2 uM incubated upto 45 mins by LC/MS-MS analysis; type: ADME, Microsome; conditions: for CLint scaled at 0.2 µM: liver microsomes
In short: (§5)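 Test compound at 0.2 μM incubated at 37 °C with pooled rat or mouse liver microsomes (0.2 mg protein/mL), 1 mM NADPH and 0.1 mM EDTA in 100 mM Na+-K+ phosphate, pH 7.4. Samples taken at 0, 15, 30 and 45 min; compound/internal-standard peak areas measured by LC-MS/MS to calculate CLint (mL/min/kg). Mean of duplicate experiments.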

[20] = Ratio of drug concentration in brain to blood of Sprague-Dawley rat at 30 mg/kg, po measured after 3 hrs by LC/MS-MS analysis; type: ADME, organism-based; conditions: brain and blood; in short: as §1
[21] = biological target: Cytochrome P450 2D6 (Homo sapiens, UniProt P10635); assay: Inhibition of human recombinant CYP2D6 assessed as reduction in metabolite formation using AMMC as substrate incubated for 20 mins by fluorescence assay; type: ADME; in short: as §2
[22] = Drug concentration in brain of Sprague-Dawley rat at 10 mg/kg, po measured after 3 hrs by LC/MS-MS analysis; type: ADME, organism-based; conditions: in vivo; in short: as §1
[23] = biological target: T2, CYP3A4; assay: Inhibition of CYP3A4 in human liver microsome assessed as enzyme residual activity pre-incubated for 0 min followed by midazolam addition incubated for 20 mins by LC-MS/MS analysis relative to control; type: ADME; conditions: liver microsomes, probe midazolam, read-out: INH; in short: as §4
[24] = Intrinsic clearance in mouse liver microsomes at 0.2 uM incubated upto 45 mins by LC/MS-MS analysis; type: ADME, Microsome; in short: as §5

T2 sequence (P08684 whole entry): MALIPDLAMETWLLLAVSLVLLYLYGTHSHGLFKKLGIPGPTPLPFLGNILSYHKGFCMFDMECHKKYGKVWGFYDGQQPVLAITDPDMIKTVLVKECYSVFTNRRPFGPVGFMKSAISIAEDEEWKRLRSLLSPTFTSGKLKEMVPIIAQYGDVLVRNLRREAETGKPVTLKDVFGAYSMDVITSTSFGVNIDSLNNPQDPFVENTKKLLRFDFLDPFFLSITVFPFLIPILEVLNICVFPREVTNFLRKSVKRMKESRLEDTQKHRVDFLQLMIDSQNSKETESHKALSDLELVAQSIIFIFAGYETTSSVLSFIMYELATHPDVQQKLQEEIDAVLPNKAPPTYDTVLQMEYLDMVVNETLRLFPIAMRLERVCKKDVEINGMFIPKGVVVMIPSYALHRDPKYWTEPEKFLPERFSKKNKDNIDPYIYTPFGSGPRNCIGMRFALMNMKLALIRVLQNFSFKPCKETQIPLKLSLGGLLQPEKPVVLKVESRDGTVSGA
Sequence of Cytochrome P450 2D6 (P10635 whole entry): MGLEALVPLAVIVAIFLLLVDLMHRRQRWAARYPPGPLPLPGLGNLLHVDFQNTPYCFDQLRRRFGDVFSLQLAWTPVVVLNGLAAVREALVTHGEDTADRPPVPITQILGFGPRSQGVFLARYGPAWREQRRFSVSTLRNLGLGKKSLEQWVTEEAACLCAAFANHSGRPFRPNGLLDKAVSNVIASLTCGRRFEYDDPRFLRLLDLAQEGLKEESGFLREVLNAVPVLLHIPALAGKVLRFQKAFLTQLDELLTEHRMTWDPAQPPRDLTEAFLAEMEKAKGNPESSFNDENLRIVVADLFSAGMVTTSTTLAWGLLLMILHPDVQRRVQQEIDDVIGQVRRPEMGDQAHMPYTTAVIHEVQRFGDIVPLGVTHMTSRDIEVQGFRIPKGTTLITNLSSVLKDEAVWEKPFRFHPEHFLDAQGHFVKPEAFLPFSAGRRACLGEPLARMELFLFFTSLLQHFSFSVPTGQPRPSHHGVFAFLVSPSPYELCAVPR
Sequence of Cytochrome P450 2C19 (P33261 whole entry): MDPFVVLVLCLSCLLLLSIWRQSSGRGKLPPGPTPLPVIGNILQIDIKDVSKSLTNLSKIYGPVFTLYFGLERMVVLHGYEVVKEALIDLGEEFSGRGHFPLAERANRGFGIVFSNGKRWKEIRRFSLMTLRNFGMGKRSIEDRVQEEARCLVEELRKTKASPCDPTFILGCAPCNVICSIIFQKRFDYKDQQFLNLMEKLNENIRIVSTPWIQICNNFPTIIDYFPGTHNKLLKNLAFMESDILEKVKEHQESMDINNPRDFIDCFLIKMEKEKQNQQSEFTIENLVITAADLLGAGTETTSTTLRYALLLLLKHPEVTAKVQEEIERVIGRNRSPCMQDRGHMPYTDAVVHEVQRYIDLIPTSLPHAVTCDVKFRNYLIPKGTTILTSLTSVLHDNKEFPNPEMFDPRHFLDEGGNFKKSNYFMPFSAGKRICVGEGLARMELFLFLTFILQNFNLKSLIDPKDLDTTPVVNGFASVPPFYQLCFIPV
Sequence of Cytochrome P450 2C9 (P11712 whole entry): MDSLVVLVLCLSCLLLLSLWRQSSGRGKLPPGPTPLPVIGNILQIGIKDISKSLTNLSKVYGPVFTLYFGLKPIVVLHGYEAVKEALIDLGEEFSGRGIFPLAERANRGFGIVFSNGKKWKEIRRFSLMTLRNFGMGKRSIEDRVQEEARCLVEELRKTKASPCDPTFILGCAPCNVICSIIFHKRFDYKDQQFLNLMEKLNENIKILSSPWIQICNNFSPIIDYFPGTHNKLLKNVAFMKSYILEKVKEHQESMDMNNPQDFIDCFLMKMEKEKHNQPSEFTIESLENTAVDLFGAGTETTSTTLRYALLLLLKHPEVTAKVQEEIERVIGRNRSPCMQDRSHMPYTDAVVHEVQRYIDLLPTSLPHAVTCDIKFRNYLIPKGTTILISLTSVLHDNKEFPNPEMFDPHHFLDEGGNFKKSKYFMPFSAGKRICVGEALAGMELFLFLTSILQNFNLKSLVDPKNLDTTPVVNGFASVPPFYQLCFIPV

SMILES	IC50 [4] [µM]	inhibition in vivo at 30 mg/kg [8] [%]	inhibition in vivo at 30 mg/kg [16] [%]	CLint scaled at 0.2 µM [19] [mL/min/kg]	other results
CNC(=O)c1ccc(-c2c(C)nc3c(OCc4ccc(-c5ccc(F)cc5)cc4F)cccn23)cn1.Cl	0.029	77	42	115	Ratio [1]: 196; Kp at 3 h [2]: 0.27; IC50 [3]: > 10 µM; IC50 [5]: > 10 µM; inhibition in vivo at 10 mg/kg [6]: 63%; activity at 20 min [7]: 104%; IC50 [9]: > 10 µM; Activity [10]: Active; Ratio [11]: 121; Ct [12]: 3.5 nmol/g; Ratio [13]: 561; concentration at 3 h [14]: 16 µM; inhibition in vivo at 10 mg/kg [15]: 23%; concentration at 3 h [17]: 5.7 µM; Ratio [18]: 51; Kp at 3 h [20]: 0.23; IC50 [21]: > 10 µM; Ct [22]: 1.5 nmol/g; activity at 20 min [23]: 109%
CCNC(=O)c1ccc(-c2c(C)nc3c(OCc4ccc(-c5cccc(C(F)(F)F)c5)cc4)cccn23)cn1	0.061	62	15	38	–
CCNC(=O)c1ccc(-c2c(C)nc3c(OCc4ccc(-c5ccccc5)cc4)cccn23)cn1.Cl	–	28	13	835	CLint scaled at 0.2 µM [24]: 227 mL/min/kg; Ratio [11]: 23; Ct [12]: 2.1 nmol/g; Ratio [13]: 75; concentration at 3 h [14]: 6.8 µM; Kp at 3 h [20]: 0.3
CCNC(=O)c1ccc(-c2c(C)nc3c(OCc4ccc(-c5ccccc5F)cc4)cccn23)cn1	0.22	–	–	> 1000	–
CCNC(=O)c1ccc(-c2c(C)nc3c(OCc4ccc(-c5ccc(C(F)(F)F)cc5)cc4)cccn23)cn1.Cl	0.21	40	4	–	CLH ([19]; microsomes, 0.75 h, 0.2 µM): Stable
CCn1oc2cc(-c3c(C)nc4c(OCc5ccc(-c6ccc(F)cc6)cc5)cccn34)ccc2c1=O	0.09	63	20	214	–
CCn1sc2cc(-c3c(C)nc4c(OCc5ccc(-c6ccc(F)cc6)cc5)cccn34)ccc2c1=O	> 2	–	–	–	–
CCNC(=O)c1ccc(-c2c(C)nc3c(OCc4ccc(-c5ccc(F)cc5)cc4)cccn23)cn1	0.075	43	22	221	–
CCn1c(=O)c2ccc(-c3c(C)nc4c(OCc5ccc(-c6ccc(F)cc6)cc5)cccn34)cc2n1C	> 2	–	–	–	–
CCNC(=O)c1ccc(-c2c(C)nc3c(OCc4ccc(-c5cccc(F)c5)cc4)cccn23)cn1	0.099	42	22	307	–
CCn1[nH]c2cc(-c3c(C)nc4c(OCc5ccc(-c6ccc(F)cc6)cc5)cccn34)ccc2c1=O	0.39	–	–	–	–
CCNC(=O)c1ccc(-c2c(C)nc3c(OCc4ccc(-c5ccccc5C(F)(F)F)cc4)cccn23)cn1	0.18	–	–	790	–
Cc1nc2c(OCc3ccc(-c4ccc(F)cc4)cc3)cccn2c1-c1ccc2c(=O)n(C)oc2c1.Cl	0.069	81	29	167	Ratio [11]: 81; Ct [12]: 5.6 nmol/g; Ratio [13]: 304; concentration at 3 h [14]: 21 µM; Kp at 3 h [20]: 0.27
CNC(=O)c1ccc(-c2c(C)nc3c(OCc4ccc(-c5ccc(F)cc5)cc4)cccn23)cn1.Cl	0.037	68	40	147	Ratio [11]: 193; Ct [12]: 7.1 nmol/g; Ratio [13]: 446; concentration at 3 h [14]: 17 µM; Kp at 3 h [20]: 0.44
CCN1Cc2cc(-c3c(C)nc4c(OCc5ccc(-c6ccc(F)cc6)cc5)cccn34)ccc2C1=O	0.092	59	10	345	–

Source: ChEMBL document CHEMBL4622842, “Optimization and biological evaluation of imidazopyridine derivatives as a novel scaffold for γ-secretase modulators with oral efficacy against cognitive deficits in Alzheimer's disease model mice” (Bioorg Med Chem, 2020)
